# Hits are enriched below; roughly 4.3% of the tested compounds scored in any of these assays.
# SUMO HTRF inh = inhibitors of human SUMOylation (UBC9); P63279; HTRF SUMOylation assay, SAE1/SAE2 + UBC9, in vitro; inhibition, % at 35 µM; hit rate 0.36% among 290,000; AID 2006; in the data active = inhibition above about 50%, passing the limit was not always enough
# PREPL inh = inhibitors of human prolyl oligopeptidase-like enzyme PREPL; Q4J6C6; recombinant PREPL, fluorescence polarization activity-based probe; inhibition, % at 5.96 µM; hit rate 0.68% among 320,000; AID 2751; in the data active = inhibition above about 43%;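 note: 0% = enzyme with DMSO and 100% = wells lacking enzyme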
# Target sequence (Q4J6C6 whole entry, looked up): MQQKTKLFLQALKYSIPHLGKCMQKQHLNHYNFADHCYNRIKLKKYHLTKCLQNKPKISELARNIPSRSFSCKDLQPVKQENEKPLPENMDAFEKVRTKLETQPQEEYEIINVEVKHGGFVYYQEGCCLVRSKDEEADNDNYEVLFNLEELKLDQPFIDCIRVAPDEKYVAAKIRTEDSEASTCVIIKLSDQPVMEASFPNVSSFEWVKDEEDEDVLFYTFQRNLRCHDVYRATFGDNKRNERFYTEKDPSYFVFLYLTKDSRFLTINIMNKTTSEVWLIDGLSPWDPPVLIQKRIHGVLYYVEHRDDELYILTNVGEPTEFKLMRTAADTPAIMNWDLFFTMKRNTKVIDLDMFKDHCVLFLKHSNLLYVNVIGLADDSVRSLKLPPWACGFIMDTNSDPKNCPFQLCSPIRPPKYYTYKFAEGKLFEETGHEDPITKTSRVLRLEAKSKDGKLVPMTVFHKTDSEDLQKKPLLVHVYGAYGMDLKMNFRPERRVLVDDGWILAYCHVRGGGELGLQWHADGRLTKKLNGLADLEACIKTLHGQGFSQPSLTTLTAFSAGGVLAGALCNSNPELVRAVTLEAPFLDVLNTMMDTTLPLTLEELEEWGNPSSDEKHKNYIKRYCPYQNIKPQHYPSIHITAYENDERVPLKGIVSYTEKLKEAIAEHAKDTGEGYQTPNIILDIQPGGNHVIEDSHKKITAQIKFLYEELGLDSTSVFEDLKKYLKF
# RBBP9 inhibitor = human RBBP9 hydrolase inhibition | hit rate 0.2% among 220,000 | inhibition, % at 7.94 µM | recombinant RBBP9, FP-Rh probe fluorescence polarization;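 active = inhibition above the campaign mean of all tested compounds plus 3 SD, cut at about 14% in these data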;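 note: plate controls were DMSO wells with RBBP9 for no effect and wells lacking RBBP9 protein for full effect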
#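 Controls: DMSO-treated enzyme wells and wells lacking RBBP9 | Material: RBBP9 protein | Technique: Fluorescence polarization | Replication: Single well per compound, no replicates | Buffer or medium: Tris-NaCl-Pluronic buffer, pH 8.0 | Timing: 30 min compound preincubation, 45 min probe labeling, 25 °C | Read-out basis: Percent inhibition from mP, scaled between DMSO and no-protein wells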
# UBC13 polyUb = inhibitors of human UBC13 polyubiquitin chain formation | hit rate 0.47% among 330,000 | TR-FRET | P61088 | inhibition, % at 20 µM; in the data active = inhibition above about 45%, passing the limit was not always enough
# ALR H2O2 inh = inhibitors of human sulfhydryl oxidase ALR | P55789 | purified ALR, DTT oxidation, H2O2 HRP-luminol luminescence | inhibition, % (test concentration not listed) | hit rate 3.8% among 290,000;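 active = mean replicate inhibition above about 79%, with every replicate also reaching it, limit read from the data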
# Rin1 Abl inh = blocks binding of human Rin1 to Abl | TR-FRET Rin1/Abl binding, biochemical | inhibition, % at 7.35 µM | P00519+Q13671 | hit rate 0.4% among 360,000 | AID 588664; in the data active = inhibition above about 5%, passing the limit was not always enough
# Active calls of the source: *; i = inactive; . = not tested or not shown.
SMILES,SUMO HTRF inh,PREPL inh,RBBP9 inhibitor,UBC13 polyUb,ALR H2O2 inh,Rin1 Abl inh
CCOC(=O)CSc1nnc(NCC(=O)OC)c(=O)[nH]1,-5.4,-8.8,-7.9,1.0,100.1*,-0.7
Cc1cccc(NCCNc2cccc(C)c2)c1,6.1,13.7,-4.0,-1.8,98.7*,-0.6
Cc1[nH]n(-c2ncc(-c3ccc(Cl)cc3)s2)c(=O)c1C(c1ccc(Cl)cc1)C(C#N)C#N (centres undefined),70.0*,7.0,-10.8,-25.8,12.7,-1.4
CC(=O)Nc1ccc(NC(=O)CSc2cn(CC(=O)N3CCOCC3)c3ccccc23)cc1,10.2,-5.2,.,7.7,98.9*,-2.1
Cc1cc(=O)[nH]c(SCC(=O)Nc2ccc(Br)cc2)c1C#N,-8.1,12.3,-7.7,-9.9,98.9*,-1.7
COc1ccc(S(=O)(=O)N/N=C(/C)c2ccncc2)cc1,4.2,-5.3,.,-2.0,-3.4,1.7
N#CCCn1cc(/C=C2\NC(=S)N(c3ccccc3)C2=O)c(-c2ccc(-c3ccccc3)cc2)n1,0.8,-3.4,1.4,-18.3,0.9,0.1
CCN1C(=O)c2cccc3c(S(=O)(=O)N(C(C)=O)c4ccc(OC(C)=O)cc4)ccc1c23,.,19.1,.,10.5,-7.0,-2.7
CC(Oc1ccc(Br)cc1)C(=O)NC1CCN(Cc2ccccc2)CC1 (centres undefined),.,2.9,.,2.3,-6.1,0.1
CN1C(=O)C2C(c3ccc(N(C)C)cc3)NN(Cc3ccccc3)C2C1=O (centres undefined),3.0,7.3,-3.1,-3.5,98.5*,0.0
COC(=O)c1cc(OC)nc(OC)c1,-1.9,13.1,-2.2,0.5,.,-1.9
Cc1ccc(S(=O)(=O)NNC(=S)NC(=O)c2ccc([N+](=O)[O-])cc2)cc1,-6.1,-1.0,5.3,-23.1,93.0*,-2.9
CCOc1cc(C(=O)N(CC)CC(=O)Nc2c(F)cccc2F)ccc1OCC(=O)N1CCCCC1,.,-2.8,.,12.8,-0.9,0.5
COCCCNC(=O)c1ccc(OC)c(OC2CCN(C(C)C)CC2)c1,0.2,-4.4,.,5.0,.,-2.5
CCc1nc2c(OCc3cccc(Cl)c3)cccn2c1N(C)C(=O)c1ccco1,.,.,.,.,.,0.0
Cn1cnnc1SCC(=O)Nc1ccc(Oc2ccccc2)cc1,8.2,1.4,.,-0.8,1.2,0.1
Nc1ncc(S(=O)(=O)c2ccc(Cl)cc2)c(N)n1,10.3,7.3,.,14.5,-2.5,-1.8
CC1CCCCC1NC(=O)c1cccc(S(=O)(=O)N2CCN(Cc3ccccc3)CC2)c1 (centres undefined),.,11.1,.,-7.6,8.6,-0.5
O=C(N/N=C/c1ccc(O)cc1)c1cc[n+](Cc2ccccc2)cc1,13.6,6.0,0.1,0.8,98.7*,-4.1
O=C(CSc1ccc2nnc(-c3cccnc3)n2n1)Nc1ccccc1C(F)(F)F,6.3,-0.5,.,5.1,-5.5,-0.1
Cc1c(Cl)c(-c2n[nH]c(=S)n2-c2ccccc2)nn1C,7.2,-6.9,-6.3,10.7,91.6*,-6.0
COc1cc(/C=C/c2sc3ccccc3[n+]2CCCS(=O)(=O)[O-])ccc1O,-26.8,-314.8,-201.0,-379.1,98.7*,-19.1
COc1cccc2c(N/N=C/c3ccc(O)c(O)c3)cc(C)nc12,-4.3,3.2,.,10.3,98.7*,-0.7
CCN1C(=S)SC(=O)C1=C1C=C(C)N(Cc2ccco2)C(C)=C1,1.3,10.8,-5.4,-64.1,98.8*,-13.4
CCCCCC[N+](C)(C)CCSSCC[N+](C)(C)CCCCCC,14.8,-7.6,0.5,14.8,23.3,1.7
SMILES,SUMO HTRF inh,PREPL inh,RBBP9 inhibitor,UBC13 polyUb,ALR H2O2 inh,Rin1 Abl inh
COC(=O)C1=CO[C@@H](O[C@@H]2O[C@H](CO)[C@@H](O)[C@H](O)[C@H]2O)C2C1C=C[C@@]2(O)CO (some centres undefined),.,13.6,.,14.3,-1.3,4.3
O=C(O)c1ccc(-c2nc(-c3ccccc3)cs2)cc1,20.1,-3.4,-7.7,-2.8,95.5*,-0.5
CCCOC(=O)c1ccc(Oc2c(-c3ccc(OCC)cc3O)n[nH]c2C)cc1,-12.1,-11.3,-15.2,5.8,0.8,-1.1
CC(=O)Nc1ccc(SCC(=O)Nc2cc(C(C)(C)C)nn2-c2ccccc2)cc1,-17.6,-11.2,-10.8,3.6,89.4*,-3.4
CN(C)[C@@H]1C(=O)C(C(=O)NCN2CCCC2)=C(O)[C@@]2(O)C(=O)C3=C(O)c4c(O)cccc4[C@@](C)(O)C3CC12 (some centres undefined),76.7*,.,1.8,.,.,.
CC(Oc1ccc(F)cc1)C(=O)Nc1ccccc1C(=O)N1CCCCC1 (centres undefined),.,17.9,.,10.5,-2.8,-0.9
O=c1oc2ccccc2c(NC2CCCCC2)c1NS(=O)(=O)c1ccc(F)cc1,11.6,6.4,.,12.5,10.3,-0.9
CC1CCCC(C)N1/N=C/c1cc(Br)c(O)c(Br)c1 (centres undefined),-1.7,-0.3,0.9,12.1,9.4,.
CCC(CC)c1nnc(NC(=O)c2c(-c3ccccc3)noc2C)s1,15.0,3.5,-3.0,-3.5,77.8*,-0.6
Nc1ccccc1Nc1nc2ccccc2[nH]1,7.1,-9.4,.,-12.0,99.2*,-0.7
CC(C)Oc1cccc(C2NC(=O)c3ccccc3O2)c1 (centres undefined),3.9,-4.9,.,6.7,-14.8,0.2
Cc1cc(=O)[nH]c(SCC(=O)Nc2ccc3c(c2)CCC3)c1C#N,.,2.8,.,4.3,48.6,1.1
Cc1ccc(-c2nc3cc(N)ccc3o2)c(C)c1,48.1,13.7,-0.8,11.5,98.5*,-0.1
COc1ccc(Cc2n[nH]c(=S)n2NC(=O)Nc2ccc(Cl)c(Cl)c2)cc1,97.3*,-15.2,-19.5,-15.5,.,1.4
COc1ccccc1CNC(=O)COc1cccc(-n2cnnn2)c1,.,-8.2,.,1.8,-48.1,3.2
COc1ccc(NS(=O)(=O)c2cc([N+](=O)[O-])ccc2N/N=C\c2c(C)[nH]c3ccccc23)cc1,11.4,3.7,-3.5,-240.7,0.6,-3.0
CCCCOc1ccc(CSC(CC(=O)O)C(=O)O)cc1 (centres undefined),2.7,2.0,-8.3,3.1,20.1,1.1
Cc1ccc(C(=O)Nc2cccc3[nH]c(C(F)(F)F)nc23)cc1,13.9,0.8,.,9.5,-3.3,-2.1
COC(=O)c1ccc(NC(=S)Nc2ccc(O)cc2)cc1,5.3,3.3,-4.8,11.8,99.1*,-1.1
COc1cc(C(=O)Nc2ccc(N(C)C)cc2)cc(OC)c1OC,13.9,2.4,-4.5,-5.2,99.4*,-5.1
Cc1ccc(NCN2C(=O)C3C4CCC(C4)C3C2=O)cc1 (centres undefined),7.6,8.0,-3.3,2.7,14.0,.
COc1ccc(-c2csc(NC(=O)CSc3nnnn3C)n2)cc1OC,.,-4.7,.,1.5,98.4*,4.0
Cc1cccc(-c2nc(CS(=O)CC(=O)NCCCSC3CCCCC3)c(C)o2)c1 (centres undefined),11.5,14.7,2.3,20.8,63.5,-2.1
CN(C)c1ccc(C(C(=O)NC2CCCC2)N(C(=O)c2ccco2)C2CC2)cc1 (centres undefined),16.1,0.4,.,-0.7,98.7*,2.4

# Screening results: PubChem, several laboratories
